From PubChem BioAssay
An excerpt weighted towards active compounds, which were near 2.6% of everything screened.
SENP7 block: blocks the human protease SENP7. AID 434973. Q9BQF6. recombinant SENP7, Z-RLRGG-aminoluciferin luminescence, 40 min. inhibition, % at 5 µM. 330,000 tested, 1.5% active;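 active = inhibition above about 50% at the single test dose, limit read from the data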;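 note: plate controls were DMSO with enzyme for no effect and no enzyme buffer wells for full effect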
SENP6 inh: inhibitors of human SENP6 protease | Q9GZR1 | Recombinant SENP6 catalytic domain, aminoluciferin luminescence | 330,000 tested, 1.8% active | AID 2599 | inhibition, % at 10 µM;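 active = inhibition above about 50% at the single tested dose, limit read from the data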;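 note: plate controls were DMSO wells with enzyme for no effect and DMSO wells lacking enzyme for full effect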
Target sequence (Q9GZR1 628-1112 limits assumed): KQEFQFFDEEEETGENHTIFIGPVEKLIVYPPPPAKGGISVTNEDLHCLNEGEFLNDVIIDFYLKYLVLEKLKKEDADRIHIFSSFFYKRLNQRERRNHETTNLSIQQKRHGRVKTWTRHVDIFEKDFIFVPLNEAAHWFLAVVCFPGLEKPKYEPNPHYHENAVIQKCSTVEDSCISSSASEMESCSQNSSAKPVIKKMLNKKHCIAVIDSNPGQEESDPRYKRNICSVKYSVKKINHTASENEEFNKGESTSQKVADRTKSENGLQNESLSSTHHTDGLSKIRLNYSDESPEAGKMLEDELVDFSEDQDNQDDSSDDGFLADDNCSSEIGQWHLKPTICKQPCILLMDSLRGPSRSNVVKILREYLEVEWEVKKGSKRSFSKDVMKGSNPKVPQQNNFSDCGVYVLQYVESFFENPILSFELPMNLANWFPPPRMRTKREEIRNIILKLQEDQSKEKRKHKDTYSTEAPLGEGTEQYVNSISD
SENP8 block-1: SENP8 (human) protease inhibition; 360,000 tested, 0.64% active; Q96LD8; recombinant SENP8, Nedd8 substrate fluorescence; inhibition, % at 20 µM; in the data active = inhibition mostly above about 40%, no sharp cut-off; inactive = mostly below about 27%
SENP1 FRET inh: SENP1 (human) catalytic domain inhibition; Q9P0U3; recombinant SENP1 catalytic domain, CyPet-SUMO1-YPet FRET cleavage; inhibition, % at 10 µM; 360,000 tested, 0.21% active; AID 624204;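 active = inhibition at least 30% at 10 µM, raw YFP signal under a set limit, fluorescence ratio 0.5 to 1.5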;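 note: 0% = enzyme with DMSO and 100% = no enzyme wells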
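Controls: no-enzyme wells low, DMSO-plus-enzyme wells high control. Test system: human recombinant His6-tagged SENP1 catalytic domain enzyme. Reagent: SFCypet-SUMO1-SFYpet FRET protein substrate, 25 nM final. Doses: one dose per compound, 10 µM, 0.5% DMSO. Detection: FRET, CFP and YFP emission. Timing: 50 min reaction at room temperature.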
SENP8 block-2: blocks the human protease SENP8; inhibition, % at 10 µM; Q96LD8; purified SENP8, Z-RLRGG-aminoluciferin cleavage, luminescence; 330,000 tested, 1.2% active; in the data active = inhibition above about 50%
Platelet DG rel: platelet dense granule release activity; human platelet-rich plasma, SFLLRN dense granule ATP release, luminescence; inhibition, %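 (compounds screened at 7.5 µM in platelet-rich plasma)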; 300,000 tested, 0.22% active; AID 1663;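 active = mean replicate score, as percent of positive control, at or above 50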
SENP8 conf: human SENP8 inhibition, confirmed. inhibition, % at 12.5 µM. shares compounds with SENP7 block. 6,200 tested, 40% active. Recombinant SENP8, Z-RLRGG-aminoluciferin luminescence, 60 min;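 active = mean inhibition across replicates above about 50%, limit read from the data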
SENP6 confirm: confirmation of human SENP6 protease inhibitors | shares compounds with SENP7 block | recombinant SENP6, Z-RLRGG-aminoluciferin luminescence | inhibition, % at 12.5 µM | 6,200 tested, 58% active | AID 488915
SENP7 conf: human SENP7 inhibition, confirmed | shares compounds with SENP7 block | recombinant SENP7, Z-RLRGG-aminoluciferin luminescence, 40 min | inhibition, % at 12.5 µM | 6,200 tested, 69% active | AID 488917
Casp3 select: selectivity test for SENP inhibitors: human caspase-3 inhibition. shares compounds with SENP7 block. purified caspase-3, Z-DEVD-aminoluciferin luminescence, 60 min. inhibition, % at 12.5 µM. 6,200 tested, 60% active. AID 488918;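 active = mean inhibition above about 50%, limit read from the data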;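 note: plate controls were enzyme with DMSO for no effect and wells without caspase-3 for full effect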
SENP luc ctr: interferes with luciferase luminescence in SENP counter-screen; shares compounds with SENP7 block; Pre-incubated SENP8/Z-RLRGG-aminoluciferin, luciferase luminescence interference; inhibition, % at 12.5 µM; 6,200 tested, 39% active; AID 488919;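 active = mean inhibition above about 50% when retested at one dose, limit read from the data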;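 note: plate controls were DMSO wells with completed reaction for no effect and substrate without enzyme for full effect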
The depositor's hits bear a star.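 Rule for the calls, unless noted: active = mean inhibition above about 50% in the one-dose retest (limit read from the data); inactive = the rest.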

How did Cc1ccc(C(=O)Nc2cccc(C(=O)O)c2)cc1S(=O)(=O)N1CCCCC1 do in these assays?
SENP7 block: 94.4*; SENP6 inh: 92.6*; SENP8 block-1: 20.0; SENP1 FRET inh: 0.3; SENP8 block-2: 88.0*; SENP8 conf: 96.2*; SENP6 confirm: 96.0*; SENP7 conf: 101.6*; Casp3 select: 82.8*; SENP luc ctr: 78.9*

What do the screens show for `CCCS(=O)(=O)NC(=O)C1(C)CCCN(C(=O)CCc2cccs2)C1` (stereo not drawn)?
SENP8 block-1: 19.1; SENP1 FRET inh: -0.1

How did COc1ccc(/C=C/C2=NN(C)C(=O)CC2)cc1 do in these assays?
SENP7 block: 83.4*; SENP6 inh: 78.4*; SENP8 block-1: -1.7; SENP1 FRET inh: 0.1; SENP8 block-2: 69.1*; Platelet DG rel: 42.6; SENP8 conf: 80.9*; SENP6 confirm: 79.9*; SENP7 conf: 93.9*; Casp3 select: 92.6*; SENP luc ctr: 80.1*

How did Cc1cc(C(=O)CSc2nc(N)cc(=O)[nH]2)ccc1F do in these assays?
SENP7 block: 1.1; SENP6 inh: 7.3; SENP8 block-1: 20.3; SENP1 FRET inh: -0.8; SENP8 block-2: 89.6*; Platelet DG rel: 2.2; SENP8 conf: 1.5; SENP6 confirm: 3.8; SENP7 conf: 3.4; Casp3 select: -3.7; SENP luc ctr: 1.0

What do the screens show for `CC(=O)Nc1cccc(NS(=O)(=O)c2cc3c4c(c2)CCN4C(=O)CC3)c1`?
SENP7 block: -2.5; SENP6 inh: 7.1; SENP8 block-1: 6.8; SENP1 FRET inh: 0.8; SENP8 block-2: 3.0

Results for C(=N\Nc1ccccn1)/c1ccc(N2CCOCC2)cc1 ?
SENP7 block: 48.2; SENP6 inh: 19.1; SENP8 block-1: -207.4; SENP1 FRET inh: 18.5; SENP8 block-2: 33.1; Platelet DG rel: 10.3

What do the screens show for `COc1ccc(NC(=O)c2cnn(-c3ccccc3)c2C)cc1`?
SENP7 block: 89.7*; SENP6 inh: 90.4*; SENP8 block-1: 9.9; SENP1 FRET inh: 0.5; SENP8 block-2: 80.5*; Platelet DG rel: 59.2*; SENP8 conf: -8.2; SENP6 confirm: 81.7*; SENP7 conf: 96.7*; Casp3 select: 91.8*; SENP luc ctr: 56.0*

How did Cc1ccc(NC(=O)CN2CCc3cc4c(cc3C2)OCCCO4)cc1C do in these assays?
SENP7 block: 4.2; SENP6 inh: 9.5; SENP8 block-1: -22.5; SENP1 FRET inh: -1.5; SENP8 block-2: 2.1; Platelet DG rel: -0.1

Results for CC(=O)NCCCc1nc2ccccc2n1Cc1ccccc1F ?
SENP7 block: 55.2*; SENP6 inh: -13.8; SENP8 block-1: 11.9; SENP1 FRET inh: 1.0; SENP8 block-2: -7.1; Platelet DG rel: -6.5; SENP8 conf: 8.7; SENP6 confirm: 7.6; SENP7 conf: -2.3; Casp3 select: 2.5; SENP luc ctr: 0.0

How did O=C(N/N=C/c1cccc(O)c1)N/N=C/c1cccc(O)c1 do in these assays?
SENP7 block: -6.7; SENP6 inh: 5.3; SENP8 block-1: -1.0; SENP1 FRET inh: -0.7; SENP8 block-2: -9.2; Platelet DG rel: 13.3

Results for COc1ccccc1/C=C/c1nc2ccc(OC(C)=O)cc2c(=O)o1 ?
SENP7 block: 64.6*; SENP6 inh: 71.9*; SENP8 block-1: -497.7; SENP1 FRET inh: -24.6; SENP8 block-2: 63.6*; Platelet DG rel: 16.5; SENP8 conf: 12.8; SENP6 confirm: 6.9; SENP7 conf: 16.6; Casp3 select: 13.9; SENP luc ctr: -1.1
